# pEC50: −log10 of the molar value.
# Tests used:
# [1] = Half life in pH 7.3 phosphate buffered saline by HPLC analysis; format: physicochemical
# Method in brief: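 Prodrug from 50 mM DMSO-d6 stock diluted to 1.9 mM with water/DMSO-d6. Reaction started by adding phosphate buffer (50 mM stock, pH 7.3). Products followed by analytical RP18 HPLC with TBAA or TEAA buffer/acetonitrile gradient.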
# [2] = Prodrug conversion in pH 7.3 phosphate buffered saline assessed as pig liver esterase-mediated d4TTP formation by HPLC analysis; format: ADME, Sus scrofa; conditions: in vitro
# Method in brief: (§1)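 Prodrug diluted from 50 mM DMSO stock through a 6.0 mM intermediate into DMSO/50 mM PBS pH 7.3. Started with pig liver esterase (3 mg/mL solution in PBS) and shaken at 37 °C, 800 rpm. Aliquots quenched in MeOH at intervals, filtered, stored in liquid nitrogen and analysed by RP18 HPLC.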
# [3] = Half life in human CEM/0 cell extracts by HPLC analysis; format: ADME, CCRF-CEM
# Method in brief: (§2)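 Cell extract prepared from CEM cells grown in RPMI-1640-based medium to ~3·10^6 cells/mL. Cells washed twice in cold PBS, resuspended at 10^8 cells/mL, sonicated, cleared at 10,000 rpm and stored at -80 °C. Prodrug at 6.0 mM hydrolysis solution in DMSO-d6 mixed with water and extract at 37 °C over time. Samples iced, sonicated and centrifuged; supernatant analysed by RP18 HPLC. t1/2 calculated as for chemical hydrolysis.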
# [4] = Prodrug conversion in human CEM/0 cell extracts assessed as gamma-(C6-ACB)-d4TTP formation by HPLC analysis; format: ADME; conditions: ccrf-cem; method in brief: as §2
# [5] = Cytotoxicity against human CEM cells assessed as reduction in cell proliferation; format: cell-based; conditions: CEM cells (CCRF-CEM)
# Method in brief: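 CC50 is the compound concentration inhibiting CEM CD4+ T-cell proliferation by 50%. Mean ± SD of n=2-3 independent experiments.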
# [6] = Selectivity index, ratio of CC50 for human CEM cells to EC50 for HIV1 HE infected in human CEM/0 cells; conditions: CEM cells (CC50) and HIV1 HE infected CEM/0 cells (EC50)
# [7] = test system: Human immunodeficiency virus 1; assay: Antiviral activity against HIV1 HE infected in human CEM/0 cells assessed as inhibition of virus-induced giant cell formation measured after 4 to 5 days by microscopic analysis; conditions: Human immunodeficiency virus 1, HE, CCRF-CEM
# [8] = test system: Human immunodeficiency virus 2; assay: Antiviral activity against HIV2 ROD infected in human CEM/0 cells assessed as inhibition of virus-induced giant cell formation measured after 4 to 5 days by microscopic analysis; conditions: Human immunodeficiency virus 2, ISOLATE ROD, CCRF-CEM
# [9] = test system: Human immunodeficiency virus 2; assay: Antiviral activity against HIV2 ROD infected in thymidine kinase-deficient human CEM cells assessed as inhibition of virus-induced giant cell formation measured after 4 to 5 days by microscopic analysis; conditions: Human immunodeficiency virus 2, ISOLATE ROD, CCRF-CEM
# [10] = Cytotoxicity against mouse eEND.2 cells assessed as reduction in cell viability by WST-1 assay; format: cell-based; conditions: read-out: LD50 (the source's name)
# [11] = Half life in pH 7.3 phosphate buffered saline in presence of pig liver esterase by HPLC analysis; format: ADME, Sus scrofa; method in brief: as §1
# [12] = Prodrug conversion in pH 7.3 phosphate buffered saline assessed as pig liver esterase-mediated gamma-(C16-ACB)-d4TTP formation by HPLC analysis; format: ADME, Sus scrofa; conditions: in vitro; method in brief: as §1
# [13] = Prodrug conversion in pH 7.3 phosphate buffered saline assessed as pig liver esterase-mediated d4TMP formation by HPLC analysis; format: ADME, Sus scrofa; conditions: in vitro; method in brief: as §1
# [14] = Prodrug conversion in human CEM/0 cell extracts assessed as gamma-(C16-ACB)-d4TTP formation by HPLC analysis; format: ADME; conditions: ccrf-cem; method in brief: as §2
# [15] = Prodrug conversion in human CEM/0 cell extracts assessed as d4TDP formation by HPLC analysis; format: ADME; conditions: ccrf-cem; method in brief: as §2
# [16] = Prodrug conversion in human CEM/0 cell extracts assessed as d4TTP formation by HPLC analysis; format: ADME; conditions: ccrf-cem; method in brief: as §2
# [17] = Prodrug conversion in human CEM/0 cell extracts assessed as d4TMP formation by HPLC analysis; format: ADME; conditions: ccrf-cem; method in brief: as §2
Compound,half-life [1],Drug metabolism [2],half-life [3],Drug metabolism [4],CC50 [5],selectivity ratio [6],pEC50 [7],pEC50 [8],pEC50 [9],CC50 [10],half-life [11],Drug metabolism [12],Drug metabolism [13],Drug metabolism [14],Drug metabolism [15],Drug metabolism [16],Drug metabolism [17]
CCCCCCCCCCCC(=O)Oc1ccc(COP(=O)(OCc2ccc(OC(=O)OCCCCCC)cc2)OP(=O)(O)OP(=O)(O)OC[C@@H]2C=C[C@H](n3cc(C)c(=O)[nH]c3=O)O2)cc1.N.N (some centres not stated),95 h,Metabolite_Detected,2.5 h,Metabolite_Detected,41 µM,137,6.52,7.15,6.68,–,–,–,–,–,–,–,–
OCc1ccc(O)cc1 [PARAHYDROXYBENZYL ALCOHOL],–,–,–,–,–,–,–,–,–,50000 µM,–,–,–,–,–,–,–
CCCCCCCCCCCCOC(=O)Oc1ccc(COP(=O)(OCc2ccc(OC(=O)CCCC)cc2)OP(=O)(O)OP(=O)(O)OC[C@@H]2C=C[C@H](n3cc(C)c(=O)[nH]c3=O)O2)cc1.N.N (some centres not stated),87 h,Metabolite_Detected,1.2 h,–,27 µM,675,7.40,7.77,7.14,–,0.17 h,–,–,–,–,–,–
CCCCCCCCCCCCCCCCOC(=O)Oc1ccc(COP(=O)(OCc2ccc(OC(=O)CC)cc2)OP(=O)(O)OP(=O)(O)OC[C@@H]2C=C[C@H](n3cc(C)c(=O)[nH]c3=O)O2)cc1.N.N (some centres not stated),83 h,Metabolite_Detected,1.9 h,–,34 µM,1260,–,–,6.96,–,4.7 h,Metabolite_Detected,Metabolite_Notdetected,Metabolite_Detected,Metabolite_Detected,Metabolite_Notdetected,Metabolite_Detected

# From ChEMBL document CHEMBL4613272, “Anti-HIV-Active Nucleoside Triphosphate Prodrugs” (J Med Chem, 2020)
